Series [1] is described as follows: Metabolic stability in human liver microsomes assessed as compound remaining at 2 uM after 60 mins in presence of NADPH. The series is classed as ADME, Microsome. To be noted: read-out: Stability. The procedure, abridged: (§1)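 Liver microsomes at 0.5mg/ml incubated at 37°C with test compound at 2μM in the presence of 1mM NADPH. Percent of parent compound remaining measured at 60 min. Run by a contract lab.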
For orientation: Microsomes from liver hold many membrane-bound enzymes, among them those of drug oxidation.

For the next series, the system named is Tacaribe virus. Briefly: Antiviral activity against Tacaribe virus infected in human Huh7.5 cells assessed as reduction in viral yield after 3 days by neutral-red staining-based microscopic analysis. The series is classed as functional, organism-based. The following applies: Mammarenavirus tacaribeense, Huh-7, 72 h. The essentials:
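Huh7 cells infected with Tacaribe virus at MOI 0.01. Compounds were added immediately after virus incubation at 0.01 to 100 μM. Progeny titers were determined by standard virus yield reduction assay in Vero cells, and EC50 was derived.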

Series [2] in a line: Cytotoxicity against MDBK cells by MTT assay. The following applies: cattle. The series is classed as cell-based, Bos taurus. (Formazan colour is commonly taken as a measure of viable cells.)
Series [3] in a line: Cytotoxicity against human Huh7.5 cells by MTT assay. The format is cell-based, Huh-7.
Series [4] has as its system Bovine viral diarrhea virus 1. The series is described as follows: Antiviral activity against Bovine viral diarrhea virus infected in MDBK cells assessed as reduction in viral yield after 3 days by neutral-red staining-based microscopic analysis. The series is classed as functional, organism-based. To be noted: Bovine viral diarrhea virus isolates and strains, 72 h. The procedure, abridged: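 BVDV titers from treated infected cultures were determined by standard virus yield reduction assay in MDBK cells, and EC50 was derived.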

Series [5] can be described thus: Metabolic stability in mouse liver microsomes assessed as compound remaining at 2 uM after 60 mins in presence of NADPH. The series is classed as ADME, Microsome. The following applies: read-out: Stability. The essentials:
as §1

Series [6] in a line: Metabolic stability in rat liver microsomes assessed as compound remaining at 2 uM after 60 mins in presence of NADPH. The series is classed as ADME, Microsome. The following applies: read-out: Stability. The essentials: as §1

The text below walks through data of ChEMBL document CHEMBL2401641, “Design and synthesis of N-alkyldeoxynojirimycin derivatives with improved metabolic stability as inhibitors of BVDV and Tacaribe virus” (Bioorg Med Chem Lett, 2013).

SMILES strings stand for the structures. pEC50: −log10 of the molar value.

Broadly, the pEC50 is −log10 of the EC50, conventionally taken in molar units. The term CC50 denotes the concentration that lowers cell viability or growth by half. The low end stands for greater toxicity to the cells, the high end for lower toxicity to the cells. In the case of `O=c1oc2ccccc2n1CCCCCCN1C[C@H](O)[C@@H](O)[C@H](O)[C@H]1CO`, the remaining at 1 h, 2 µM is 101% in series [1], 86.7% in series [5] and 86.9% in series [6]. The pEC50 (with Tacaribe virus; in series [4]) was 6.40 in each case. For the same molecule, the CC50 in series [2] and in series [3] was above 500 µM each time.
Regarding `CS(=O)(=O)N(CCCCCCN1C[C@H](O)[C@@H](O)[C@H](O)[C@H]1CO)C1CCCCC1`, the remaining at 1 h, 2 µM in series [1] worked out at 95.5%; in series [5] it was 86.9%; in series [6] it was 65.7%. Besides, the pEC50 is 6.15 in the series with Tacaribe virus and 6.70 in series [4]. Moreover, the CC50 in series [2] and in series [3] was above 500 µM in each case.
Take `O=S(=O)(c1ccccc1)N(CCCCCCN1C[C@H](O)[C@@H](O)[C@H](O)[C@H]1CO)C1CCCCC1`: the remaining at 1 h, 2 µM in series [1] is 13%; in series [5] it was 42.8%; in series [6] it was 3.83%. For the same molecule, the values for the pEC50 (in the series on Tacaribe virus; in series [4]) were 5.80 and 6.30, respectively. For the same molecule, the results for the CC50 in series [2] and in series [3] were 200 µM and 280 µM, respectively.
With `CC(C)(C)S(=O)(=O)N(CCCCCCN1C[C@H](O)[C@@H](O)[C@H](O)[C@H]1CO)C1CCCCC1`, the remaining at 1 h, 2 µM in series [1] worked out at 50.2%; in series [5], 65.4%; in series [6], 12.1%. Further, the pEC50 in the series on Tacaribe virus is 6.40; in series [4] it was 6.51. For the same molecule, the CC50 in series [2] and in series [3] was above 500 µM in each case.
`CC(C)(C)NC(=O)N(CCCCCCN1C[C@H](O)[C@@H](O)[C@H](O)[C@H]1CO)C1CCCCC1`: the remaining at 1 h, 2 µM in series [1] worked out at 93.6%; in series [5], 87.6%; in series [6] it was 92.8%. Moreover, the pEC50 in the series with Tacaribe virus was 6.13; in series [4] it was 6.60. Besides, the CC50 in series [2] and in series [3] was above 500 µM throughout.
With `CC(C)(C)C(=O)N(CCCCCCN1C[C@H](O)[C@@H](O)[C@H](O)[C@H]1CO)C1CCCCC1`, the remaining at 1 h, 2 µM in series [1] is 41.6%; in series [5], 58.6%; in series [6], 26.9%. The same molecule gave a CC50 in series [2] above 500 µM.
Take `CC(C)OP(=O)(OC(C)C)N(CCCCCCN1C[C@H](O)[C@@H](O)[C@H](O)[C@H]1CO)C1CCCCC1`: the pEC50 in the series on Tacaribe virus was 6.52; in series [4], 5.47. Also, the 50% cytotoxic concentration (CC50) is above 500 µM in series [2] and 310 µM in series [3].
Turning to `CC(C)(C)C(=O)N(CCCCCCN1C[C@H](O)[C@@H](O)[C@H](O)[C@H]1CO)c1ccc(F)cc1F`, the remaining at 1 h, 2 µM is 36.1% in series [1], 55.3% in series [5] and 21.6% in series [6].
In the case of `CCCNC(=O)N(CCCCCCN1C[C@H](O)[C@@H](O)[C@H](O)[C@H]1CO)C1CCCCC1`, the values for the pEC50 (with Tacaribe virus; in series [4]) were 4.60 and 4.80, respectively. The CC50 in series [2] and in series [3] was above 500 µM in each case.
The molecule `O=C1OC[C@H](c2ccccc2)N1CCCCCCN1C[C@H](O)[C@@H](O)[C@H](O)[C@H]1CO` came in with a CC50 in series [2] above 500 µM. In series [4], the negative-log EC50 (pEC50) is 6.10.
On to `O=C1OC[C@@H](c2ccccc2)N1CCCCCCN1C[C@H](O)[C@@H](O)[C@H](O)[C@H]1CO`, for which, in series [2], the CC50 is above 500 µM. For the same molecule, the pEC50 in series [4] is 5.46.
For the molecule `O=C(c1cc(F)c(F)cc1F)N(CCCCCCN1C[C@H](O)[C@@H](O)[C@H](O)[C@H]1CO)C1CCCCC1`, the values for the pEC50 (with Tacaribe virus; in series [4]) were 6.22 and 6.57, respectively. For the same molecule, the CC50 in series [2] and in series [3] was above 500 µM each time.
`NC(=O)N(CCCCCCN1C[C@H](O)[C@@H](O)[C@H](O)[C@H]1CO)C1CCCCC1`: the pEC50 in the series on Tacaribe virus is 4.00; in series [4] it was 4.85. Moreover, the CC50 in series [2] and in series [3] was above 500 µM each time.
For the molecule `O=C(c1ccccc1)N(CCCCCCN1C[C@H](O)[C@@H](O)[C@H](O)[C@H]1CO)C1CCCCC1`, the remaining at 1 h, 2 µM was 82.6% in series [1], 97.4% in series [5] and 77.4% in series [6]. For the same molecule, the pEC50 in the series on Tacaribe virus was 6.22; in series [4] it was 6.49. For the same molecule, the CC50 in series [2] and in series [3] was above 500 µM in each case.
